Measured values as given in ChEMBL document CHEMBL2331240, “Focused library development of 2-phenylacrylamides as broad spectrum cytotoxic agents” (2013).
The source made the active and inactive calls. The calls are words filed in the database; no cut-off is given here.

Key:
A-431 = assay: Cytotoxicity against human A431 cells assessed as growth inhibition at 25 uM measured after 72 hrs by MTT assay; assay type: functional, cell-based
How it was run: (§1)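 Log-phase cells were plated in duplicate at 2500–4000 cells/well in DMEM with 10% FBS, glutamine and antibiotics, at 37 °C under 5% CO2. Drug was added 24 h after plating from a 40 mM DMSO stock, to a final 25 μM. After 72 h exposure, MTT was read at 540 nm and % growth inhibition was calculated, with 100% meaning total growth inhibition.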

NCI-H460 = assay: Cytotoxicity against human H460 cells assessed as growth inhibition at 25 uM measured after 72 hrs by MTT assay; assay type: functional, cell-based; how it was run: as §1
HT-29 = assay: Cytotoxicity against human HT-29 cells assessed as growth inhibition at 25 uM measured after 72 hrs by MTT assay; assay type: functional, cell-based; how it was run: as §1
SW480 = assay: Cytotoxicity against human SW480 cells assessed as growth inhibition at 25 uM measured after 72 hrs by MTT assay; assay type: functional; how it was run: as §1
SJ-G2 = assay: Cytotoxicity against human SJ-G2 cells assessed as growth inhibition at 25 uM measured after 72 hrs by MTT assay; assay type: functional, cell-based; how it was run: as §1
MIA = assay: Cytotoxicity against human MIA cells assessed as growth inhibition at 25 uM measured after 72 hrs by MTT assay; assay type: functional; how it was run: as §1
SMA = assay: Cytotoxicity against mouse SMA cells assessed as growth inhibition at 25 uM measured after 72 hrs by MTT assay
DU-145 = assay: Cytotoxicity against human DU145 cells assessed as growth inhibition at 25 uM measured after 72 hrs by MTT assay; assay type: functional, cell-based; how it was run: as §1
A2780 = assay: Cytotoxicity against human A2780 cells assessed as growth inhibition at 25 uM measured after 72 hrs by MTT assay; assay type: functional; how it was run: as §1
BE(2)-C = assay: Cytotoxicity against human BE(2)-C cells assessed as growth inhibition at 25 uM measured after 72 hrs by MTT assay; assay type: functional; how it was run: as §1
MCF7 = assay: Cytotoxicity against human MCF7 cells assessed as growth inhibition at 25 uM measured after 72 hrs by MTT assay; assay type: functional; how it was run: as §1

Structure (SMILES): COc1ccc(/C=C(\C#N)C(=O)c2ccc[nH]2)cc1
- growth inhibition (GI) (A-431): inactive
- growth inhibition (GI) (NCI-H460): inactive
- growth inhibition (GI) (HT-29): inactive
- growth inhibition (GI) (SW480): inactive
- growth inhibition (GI) (SJ-G2): inactive
- growth inhibition (GI) (MIA): inactive
- growth inhibition (GI) (SMA): inactive
- growth inhibition (GI) (DU-145): inactive
- growth inhibition (GI) (A2780): inactive
- growth inhibition (GI) (BE(2)-C): inactive
- growth inhibition (GI) (MCF7): inactive

Structure (SMILES): Cc1ccc(/C=C(\C#N)C(=O)NCc2ccc(Cl)c(Cl)c2)cc1
- growth inhibition (GI) (A-431): inactive
- growth inhibition (GI) (NCI-H460): inactive
- growth inhibition (GI) (HT-29): inactive
- growth inhibition (GI) (SW480): inactive
- growth inhibition (GI) (SJ-G2): inactive
- growth inhibition (GI) (MIA): inactive
- growth inhibition (GI) (SMA): inactive
- growth inhibition (GI) (DU-145): inactive
- growth inhibition (GI) (A2780): inactive
- growth inhibition (GI) (BE(2)-C): inactive
- growth inhibition (GI) (MCF7): inactive

Structure (SMILES): N#C/C(=C\c1ccc(O)cc1)C(=O)c1ccc[nH]1
- growth inhibition (GI) (A-431): inactive
- growth inhibition (GI) (NCI-H460): inactive
- growth inhibition (GI) (HT-29): inactive
- growth inhibition (GI) (SW480): inactive
- growth inhibition (GI) (SJ-G2): inactive
- growth inhibition (GI) (MIA): inactive
- growth inhibition (GI) (SMA): inactive
- growth inhibition (GI) (DU-145): inactive
- growth inhibition (GI) (A2780): inactive
- growth inhibition (GI) (BE(2)-C): inactive
- growth inhibition (GI) (MCF7): inactive

Structure (SMILES): N#C/C(=C\c1ccc(O)cc1)C(=O)c1c[nH]c2ccccc12
- growth inhibition (GI) (A-431): inactive
- growth inhibition (GI) (NCI-H460): inactive
- growth inhibition (GI) (HT-29): inactive
- growth inhibition (GI) (SW480): inactive
- growth inhibition (GI) (SJ-G2): inactive
- growth inhibition (GI) (MIA): inactive
- growth inhibition (GI) (SMA): inactive
- growth inhibition (GI) (DU-145): inactive
- growth inhibition (GI) (A2780): inactive
- growth inhibition (GI) (BE(2)-C): inactive
- growth inhibition (GI) (MCF7): inactive

Structure (SMILES): COc1ccc(CNC(=O)/C(C#N)=C/c2ccc(O)cc2)cc1
- growth inhibition (GI) (A-431): inactive
- growth inhibition (GI) (NCI-H460): inactive
- growth inhibition (GI) (HT-29): inactive
- growth inhibition (GI) (SW480): inactive
- growth inhibition (GI) (SJ-G2): inactive
- growth inhibition (GI) (MIA): inactive
- growth inhibition (GI) (SMA): inactive
- growth inhibition (GI) (DU-145): inactive
- growth inhibition (GI) (A2780): inactive
- growth inhibition (GI) (BE(2)-C): inactive
- growth inhibition (GI) (MCF7): inactive

Structure (SMILES): N#C/C(=C\c1ccc(O)cc1)C(=O)NCc1ccc(Cl)c(Cl)c1
- growth inhibition (GI) (A-431): inactive
- growth inhibition (GI) (NCI-H460): inactive
- growth inhibition (GI) (HT-29): inactive
- growth inhibition (GI) (SW480): inactive
- growth inhibition (GI) (SJ-G2): inactive
- growth inhibition (GI) (MIA): inactive
- growth inhibition (GI) (SMA): inactive
- growth inhibition (GI) (DU-145): inactive
- growth inhibition (GI) (A2780): inactive
- growth inhibition (GI) (BE(2)-C): inactive
- growth inhibition (GI) (MCF7): inactive

Structure (SMILES): N#C/C(=C\c1ccc2ccccc2c1)C(=O)c1c[nH]c2ccccc12
- growth inhibition (GI) (A-431): inactive
- growth inhibition (GI) (NCI-H460): inactive
- growth inhibition (GI) (HT-29): inactive
- growth inhibition (GI) (SW480): inactive
- growth inhibition (GI) (SJ-G2): inactive
- growth inhibition (GI) (MIA): inactive
- growth inhibition (GI) (SMA): inactive
- growth inhibition (GI) (DU-145): inactive
- growth inhibition (GI) (A2780): inactive
- growth inhibition (GI) (BE(2)-C): inactive
- inhibition of growth at 25 µM (MCF7; MCF7, 72 h, read-out: GI): 40%

Structure (SMILES): Cc1ccc(/C=C(\C#N)C(=O)c2ccc[nH]2)cc1
- growth inhibition (GI) (A-431): inactive
- growth inhibition (GI) (NCI-H460): inactive
- growth inhibition (GI) (HT-29): inactive
- growth inhibition (GI) (SW480): inactive
- growth inhibition (GI) (SJ-G2): inactive
- growth inhibition (GI) (MIA): inactive
- growth inhibition (GI) (SMA): inactive
- growth inhibition (GI) (DU-145): inactive
- growth inhibition (GI) (A2780): inactive
- growth inhibition (GI) (BE(2)-C): inactive
- growth inhibition (GI) (MCF7): inactive

Structure (SMILES): N#C/C(=C\c1ccc2ccccc2c1)C(=O)c1ccc[nH]1
- growth inhibition (GI) (A-431): inactive
- growth inhibition (GI) (NCI-H460): inactive
- growth inhibition (GI) (HT-29): inactive
- growth inhibition (GI) (SW480): inactive
- growth inhibition (GI) (SJ-G2): inactive
- growth inhibition (GI) (MIA): inactive
- growth inhibition (GI) (SMA): inactive
- growth inhibition (GI) (DU-145): inactive
- growth inhibition (GI) (A2780): inactive
- growth inhibition (GI) (BE(2)-C): inactive
- growth inhibition (GI) (MCF7): inactive

Structure (SMILES): COc1ccc(/C=C(\C#N)C(=O)NCc2ccc(OC)cc2)cc1
- growth inhibition (GI) (A-431): inactive
- growth inhibition (GI) (NCI-H460): inactive
- growth inhibition (GI) (HT-29): inactive
- growth inhibition (GI) (SW480): inactive
- growth inhibition (GI) (SJ-G2): inactive
- growth inhibition (GI) (MIA): inactive
- growth inhibition (GI) (SMA): inactive
- growth inhibition (GI) (DU-145): inactive
- growth inhibition (GI) (A2780): inactive
- growth inhibition (GI) (BE(2)-C): inactive
- growth inhibition (GI) (MCF7): inactive

Structure (SMILES): N#C/C(=C\c1ccc(C(F)(F)F)cc1)C(=O)c1c[nH]c2ccccc12
- growth inhibition (GI) (A-431): inactive
- growth inhibition (GI) (NCI-H460): inactive
- growth inhibition (GI) (HT-29): inactive
- growth inhibition (GI) (SW480): inactive
- growth inhibition (GI) (SJ-G2): inactive
- growth inhibition (GI) (MIA): inactive
- growth inhibition (GI) (SMA): inactive
- growth inhibition (GI) (DU-145): inactive
- growth inhibition (GI) (A2780): inactive
- growth inhibition (GI) (BE(2)-C): inactive
- growth inhibition (GI) (MCF7): inactive

Structure (SMILES): N#C/C(=C\c1ccc(Cl)cc1)C(=O)c1c[nH]c2ccccc12
- growth inhibition (GI) (A-431): inactive
- growth inhibition (GI) (NCI-H460): inactive
- growth inhibition (GI) (HT-29): inactive
- growth inhibition (GI) (SW480): inactive
- growth inhibition (GI) (SJ-G2): inactive
- growth inhibition (GI) (MIA): inactive
- growth inhibition (GI) (SMA): inactive
- growth inhibition (GI) (DU-145): inactive
- growth inhibition (GI) (A2780): inactive
- growth inhibition (GI) (BE(2)-C): inactive
- growth inhibition (GI) (MCF7): inactive

Structure (SMILES): N#C/C(=C\c1ccc(C(F)(F)F)cc1)C(=O)c1ccc[nH]1
- growth inhibition (GI) (A-431): inactive
- growth inhibition (GI) (NCI-H460): inactive
- growth inhibition (GI) (HT-29): inactive
- growth inhibition (GI) (SW480): inactive
- growth inhibition (GI) (SJ-G2): inactive
- growth inhibition (GI) (MIA): inactive
- growth inhibition (GI) (SMA): inactive
- growth inhibition (GI) (DU-145): inactive
- growth inhibition (GI) (A2780): inactive
- growth inhibition (GI) (BE(2)-C): inactive
- growth inhibition (GI) (MCF7): inactive

Structure (SMILES): N#C/C(=C\c1ccc([N+](=O)[O-])cc1)C(=O)c1ccc[nH]1
- growth inhibition (GI) (A-431): inactive
- growth inhibition (GI) (NCI-H460): inactive
- growth inhibition (GI) (HT-29): inactive
- growth inhibition (GI) (SW480): inactive
- growth inhibition (GI) (SJ-G2): inactive
- growth inhibition (GI) (MIA): inactive
- growth inhibition (GI) (SMA): inactive
- growth inhibition (GI) (DU-145): inactive
- growth inhibition (GI) (A2780): inactive
- growth inhibition (GI) (BE(2)-C): inactive
- growth inhibition (GI) (MCF7): inactive

Structure (SMILES): COc1ccc(/C=C(\C#N)C(=O)c2c[nH]c3ccccc23)cc1
- growth inhibition (GI) (A-431): inactive
- growth inhibition (GI) (NCI-H460): inactive
- growth inhibition (GI) (HT-29): inactive
- growth inhibition (GI) (SW480): inactive
- growth inhibition (GI) (SJ-G2): inactive
- growth inhibition (GI) (MIA): inactive
- growth inhibition (GI) (SMA): inactive
- growth inhibition (GI) (DU-145): inactive
- growth inhibition (GI) (A2780): inactive
- growth inhibition (GI) (BE(2)-C): inactive
- growth inhibition (GI) (MCF7): inactive

Structure (SMILES): COc1ccc(CNC(=O)/C(C#N)=C/c2ccc(CO)o2)cc1
- growth inhibition (GI) (A-431): inactive
- growth inhibition (GI) (NCI-H460): inactive
- growth inhibition (GI) (HT-29): inactive
- growth inhibition (GI) (SW480): inactive
- growth inhibition (GI) (SJ-G2): inactive
- growth inhibition (GI) (MIA): inactive
- growth inhibition (GI) (SMA): inactive
- growth inhibition (GI) (DU-145): inactive
- growth inhibition (GI) (A2780): inactive
- growth inhibition (GI) (BE(2)-C): inactive
- growth inhibition (GI) (MCF7): inactive

Structure (SMILES): Cc1ccc(/C=C(\C#N)C(=O)c2c[nH]c3ccccc23)cc1
- growth inhibition (GI) (A-431): inactive
- growth inhibition (GI) (NCI-H460): inactive
- growth inhibition (GI) (HT-29): inactive
- growth inhibition (GI) (SW480): inactive
- growth inhibition (GI) (SJ-G2): inactive
- growth inhibition (GI) (MIA): inactive
- growth inhibition (GI) (SMA): inactive
- growth inhibition (GI) (DU-145): inactive
- growth inhibition (GI) (A2780): inactive
- growth inhibition (GI) (BE(2)-C): inactive
- growth inhibition (GI) (MCF7): inactive

Structure (SMILES): N#C/C(=C\c1ccc(Cl)c(Cl)c1)C(=O)c1ccc[nH]1
- growth inhibition (GI) (A-431): inactive
- growth inhibition (GI) (NCI-H460): inactive
- growth inhibition (GI) (HT-29): inactive
- growth inhibition (GI) (SW480): inactive
- growth inhibition (GI) (SJ-G2): inactive
- growth inhibition (GI) (MIA): inactive
- growth inhibition (GI) (SMA): inactive
- growth inhibition (GI) (DU-145): inactive
- growth inhibition (GI) (A2780): inactive
- growth inhibition (GI) (BE(2)-C): inactive
- growth inhibition (GI) (MCF7): inactive
